The structures appear in SMILES notation. pIC50: −log10 of the molar value. The source made the active and inactive calls. No cut-off for these calls is given here.

The subject of test [1] is Human immunodeficiency virus 1. Kind of test: Antiviral activity against HIV-1 NL4-3 infected in human MT4 cells assessed as inhibition of viral replication after 4 days by ELISA. The test is classed as functional. In a few lines:
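MT4 cells infected with HIV-1 NL4-3 at MOI 0.001 in presence of graded compound concentrations; fresh medium with compound added 48 h post-infection to sustain growth. Replication measured by p24 ELISA on day 4 post-infection. EC90 (concentration inhibiting replication by 90%) calculated from dose-response.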

The test system of the next test is MT4. Kind of test: Cytotoxicity against human MT4 cells by CellTitre-Glo luminescent assay. It is filed as cell-based.
Where [2] appears, read: Human immunodeficiency virus 1, NL4-3, MT4, 96 h.

As a reminder, the EC90 is the concentration needed for an effect of 90%. For the compound `COc1ccc([C@@H]2Oc3cc(O)cc(O)c3C(=O)[C@@H]2[C@H]2C(=O)c3c(O)cc(OC)cc3O[C@H]2c2ccc(OC)cc2)cc1`, the EC90 result in test [1] is “inactive”. As usually defined, the pIC50 is −log10 of the IC50, conventionally taken in molar units. Read a high pIC50 as a small IC50. In the case of `COc1cc(/C=C/C(=O)OCCCCCCCCCCCCCCCCCCCCCC(=O)OCC(O)CO)ccc1O` (configuration not stated), the pIC50 in the test on MT4 was 4.79.

On to `COc1ccc([C@@H]2Oc3cc(O)cc(O)c3C(=O)[C@@H]2[C@H]2C(=O)c3c(O)cc(O)cc3O[C@H]2c2ccc(OC)cc2)cc1`, for which the EC90 result in test [1] is “inactive”. In the case of `CC/C=C\C/C=C\CCC(=O)O[C@@]12[C@H](OC(=O)c3ccccc3)[C@@H](C)[C@@]3(O)[C@@H](C=C(CO)C[C@]4(O)C(=O)C(C)=C[C@@H]34)[C@@H]1C2(C)C`, in test [1] (setting [2]), the EC90 amounted to 6.8 nM. Besides, the pIC50 in the test on MT4 was 5.11. Turning to `CCCCCCCCCC(=O)O[C@@]12[C@H](OC(=O)c3ccccc3)[C@@H](C)[C@@]3(O)[C@@H](C=C(CO)C[C@]4(O)C(=O)C(C)=C[C@@H]34)[C@@H]1C2(C)C` [STELLERARIN], the EC90 in test [1] (setting [2]) came to 0.5 nM. The same compound showed a pIC50 with MT4 of 5.29.

Turning to `CCCCCCCC(=O)O[C@@]12[C@H](OC(=O)c3ccccc3)[C@@H](C)[C@]3(O)[C@@H]4C=C(C)C(=O)[C@@]4(O)[C@H](O)C(CO)=C[C@H]3[C@@H]1C2(C)C`, the EC90 in test [1] (setting [2]) amounted to 3.8 nM. The compound also had a pIC50 in the test on MT4 of 4.76. On the same counts, the results for `C=C(C)[C@@]12C[C@@H](COC(=O)c3ccccc3)[C@@]34OC5(O[C@@H]1[C@@H]3[C@@H]1O[C@]1(CO)[C@@H](O)[C@@]1(O)[C@H]4[C@H]([C@H](C)[C@@H]1OC(=O)c1ccccc1)[C@H](C)CCCCCC[C@H]5O)O2` [GNIDIMACRIN] are 0.4 nM and 5.37. On the same counts, the results for `CCCCCCCC(=O)O[C@@]12[C@H](OC(=O)c3ccccc3)[C@@H](C)[C@@]3(O)[C@H]([C@@H]1C2(C)C)[C@@H](OO)C(CO)=C[C@]1(O)C(=O)C(C)=C[C@@H]31` are 1520 nM and 4.80. For the compound `O=C(/C=C/CCc1ccccc1)c1ccccc1`, the EC90 entry in test [1] was “inactive”. In the case of `COc1ccc([C@@H]2Oc3cc(OC)cc(O)c3C(=O)[C@H]2[C@@H]2C(=O)c3c(O)cc(O)cc3O[C@H]2c2ccc(O)cc2)cc1`, the EC90 in test [1] (setting [2]) was found to be 4210 nM. Besides, in the test on MT4, the pIC50 is 4.76. On the same counts, the results for `CCCCC/C=C\CCC(=O)O[C@@]12[C@H](OC(=O)c3ccccc3)[C@@H](C)[C@@]3(O)[C@@H](C=C(CO)C[C@]4(O)C(=O)C(C)=C[C@@H]34)[C@@H]1C2(C)C` are 0.66 nM and 5.33.

For `C=C(C)[C@]12C[C@@H](COC(C)=O)[C@@]34O[C@]5(O[C@@H]1[C@@H]3[C@@H]1O[C@]1(CO)[C@@H](O)[C@@]1(O)[C@H]4[C@H]([C@H](C)[C@@H]1OC(=O)c1ccccc1)[C@H](C)CCCCCC[C@H]5O)O2`, the EC90 in test [1] (setting [2]) was found to be 0.4 nM. This compound also had a negative-log IC50 (pIC50) with MT4 of 5.37.

`CCCCCCCCCC(=O)O[C@@]12[C@H](OC(=O)c3ccccc3)[C@@H](C)[C@@]3(O)[C@H]([C@@H]1C2(C)C)[C@@H](OO)C(CO)=C[C@]1(O)C(=O)C(C)=C[C@@H]31`: the EC90 in test [1] (setting [2]) came to 490 nM. This compound also gave a pIC50 in the test with MT4 of 5.46.

(Values after ChEMBL document CHEMBL2375298, “Isolation, structure determination, and anti-HIV evaluation of tigliane-type diterpenes and biflavonoid from Stellera chamaejasme” (J Nat Prod, 2013).)
